From ChEMBL document CHEMBL5036319, “Discovery of Novel Benzothiazepinones as Irreversible Covalent Glycogen Synthase Kinase 3β Inhibitors for the Treatment of Acute Promyelocytic Leukemia” (J Med Chem, 2021)

Experiments:
[1] = Induction in caspase-mediated apoptosis in human NB-4 cells assessed as late apoptotic cells at 50 uM incubated for 24 hrs in presence of Z-VAD-FMK by Annexin V-FITC/propidium iodide staining based flow cytometry analysis (reference value: 1.15%); type: functional
MOLT-4 = assay: Cytotoxicity against human MOLT-4 cells assessed as reduction in cell viability measured after 24 hrs by CCK-8 assay; type: functional, cell-based; conditions: MOLT-4, 24 h
How it was run: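 Cells were grown in RPMI-1640 or high-glucose DMEM with 10% FBS at 37 °C, 5% CO2, and seeded at 3 × 10^4 cells/well. Exposure was 24 h across serial concentrations (0−1000 μM in the screen). […] Three independent experiments, mean ± SEM.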

[2] = Induction in caspase-mediated apoptosis in human NB-4 cells assessed as early apoptotic cells at 25 uM incubated for 24 hrs by Annexin V-FITC/propidium iodide staining based flow cytometry analysis (reference value: 2.02%); type: functional
[3] = Induction in caspase-mediated apoptosis in human NB-4 cells assessed as necrotic cells at 25 uM incubated for 24 hrs by Annexin V-FITC/Propidium iodide staining based flow cytometry analysis (reference value: 0.352%); type: functional
[4] = Induction in caspase-mediated apoptosis in human NB4-DR1 cells assessed as early apoptosis cells at 100 uM incubated for 24 hrs in presence of Z-VAD-FMK by Annexin V-FITC/propidium iodide staining based flow cytometry analysis (reference value: 0.875%); type: functional
[5] = Induction in caspase-mediated apoptosis in human NB-4 cells assessed as viable cells at 12.5 uM incubated for 24 hrs by Annexin V-FITC/propidium iodide staining based flow cytometry analysis (reference value: 96.6%); type: functional; conditions: read-out: Activity
[6] = Induction in caspase-mediated apoptosis in human NB4-DR1 cells assessed as early apoptotic cells at 12.5 uM incubated for 24 hrs by Annexin V-FITC/propidium iodide staining based flow cytometry analysis (reference value: 1.43%); type: functional
[7] = AUClast in ICR mouse at 15 mg/kg, ip administered as single dose measured upto 8 hrs by LC-MS/MS analysis; type: ADME, organism-based; parameters: route intraperitoneal, dose 15 mg/kg, time <=8; conditions: in vivo
How it was run: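 Male ICR mice (30 g) given a single i.p. bolus of 15 mg/kg in corn oil. Blood taken by orbital collection into K3EDTA tubes at 0.08, 0.17, 0.5, 1, 2, 4 and 8 h, three animals per time point, giving a composite profile. Plasma proteins were precipitated with acetonitrile and analysed by LC-MS/MS. Parameters were derived by non-compartmental analysis.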

[8] = Induction in caspase-mediated apoptosis in human NB-4 cells assessed as early apoptotic cells at 25 uM incubated for 24 hrs in presence of Z-VAD-FMK by Annexin V-FITC/propidium iodide staining based flow cytometry analysis (reference value: 1.84%); type: functional
[9] = Cytotoxicity against human L02 assessed as cell viability at 100 uM incubated for 24 hrs by CCK-8 assay relative to control; type: cell-based; conditions: L02 cells, read-out: Activity
How it was run: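 HUVEC and LO2 normal cells were cultured in RPMI-1640 or DMEM with 10% FBS at 37 °C, 5% CO2, and seeded at 3 × 10^4 cells/well. They were exposed for 24 h to graded concentrations. CCK-8 incubation was 3 h at 37 °C, with A450 read and viability expressed versus untreated control. Three independent experiments, mean ± SEM.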

AUC(0-t) at 8 h [7]: 3500 ng·h/mL
Compound: C=CC(=O)N1C(=O)CC(c2ccc(F)cc2)Sc2ccccc21 (stereo not given)
Activity [1]: 11.7%
IC50 (MOLT-4): 75.6 µM
Activity [2]: 6.44%
Activity [3]: 11.6%
Activity [4]: 2.19%
viability at 12.5 µM [5]: 77%
Activity [6]: 1.77%
Activity [8]: 7.42%
viability at 24 h, 100 µM [9]: > 70%
